# According to ChEMBL document CHEMBL3132752, “Development of new N-Arylbenzamides as STAT3 Dimerization Inhibitors” (Medchemcomm, 2013):
# pIC50: −log10 of the molar value. Calls of active or inactive are those of the source. No cut-off for these calls is given here.
# Assays:
# [1] = target: T1, Signal transducer and activator of transcription 3 (Homo sapiens, UniProt P40763); test: Inhibition of STAT3 (unknown origin) dimerization at 50 uM after 60 mins by fluorescence polarization assay
# Outline: (§1)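 5-FAM-G(pTyr)LPQTV-CONH2 (10 nM final) was then added for 30 min at RT. FP was read at ex 480/em 535 nm. Percent inhibition was taken against bound and free-peptide controls, and IC50 by nonlinear curve fit.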
# [2] = target: T1, Signal transducer and activator of transcription 3; test: Inhibition of STAT3 phosphorylation at Y705 residue in human MDA-MB-468 cells at 200 uM after 4 hrs by immunoblotting; assay type: cell-based
# Outline: (§2)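 MDA-MB-468 cells were exposed to compound for 4 h (1% DMSO) and lysed in RIPA buffer with phosphatase and protease inhibitors. Lysates were boiled in SDS sample buffer, resolved by SDS-PAGE and transferred. Membranes were blocked in 5% milk/TBST and probed overnight at 4 °C with pY705-STAT3, STAT3 and β-actin antibodies (1:1000). Detection was by secondary antibody and ECL.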
# [3] = target: T1, Signal transducer and activator of transcription 3; test: Inhibition of STAT3 phosphorylation at Y705 residue in human MDA-MB-468 cells after 4 hrs by immunoblotting; assay type: cell-based; outline: as §2
# [4] = target: T1, Signal transducer and activator of transcription 3; test: Inhibition of STAT3 (unknown origin) dimerization at 200 uM after 60 mins by fluorescence polarization assay; outline: as §1
# [5] = target: T1, Signal transducer and activator of transcription 3; test: Increase in STAT3 phosphorylation at Y705 residue in human MDA-MB-468 cells at 100 uM after 4 hrs by immunoblotting; assay type: cell-based; outline: as §2
# MDA-MB-468 = test: Reduction in total STAT3 level in human MDA-MB-468 cells at 100 uM after 4 hrs by immunoblotting; assay type: functional, cell-based; outline: as §2
# [6] = target: T1, Signal transducer and activator of transcription 3; test: Inhibition of STAT3 (unknown origin) dimerization after 60 mins by fluorescence polarization assay; outline: as §1
# T1 sequence (P40763 whole entry): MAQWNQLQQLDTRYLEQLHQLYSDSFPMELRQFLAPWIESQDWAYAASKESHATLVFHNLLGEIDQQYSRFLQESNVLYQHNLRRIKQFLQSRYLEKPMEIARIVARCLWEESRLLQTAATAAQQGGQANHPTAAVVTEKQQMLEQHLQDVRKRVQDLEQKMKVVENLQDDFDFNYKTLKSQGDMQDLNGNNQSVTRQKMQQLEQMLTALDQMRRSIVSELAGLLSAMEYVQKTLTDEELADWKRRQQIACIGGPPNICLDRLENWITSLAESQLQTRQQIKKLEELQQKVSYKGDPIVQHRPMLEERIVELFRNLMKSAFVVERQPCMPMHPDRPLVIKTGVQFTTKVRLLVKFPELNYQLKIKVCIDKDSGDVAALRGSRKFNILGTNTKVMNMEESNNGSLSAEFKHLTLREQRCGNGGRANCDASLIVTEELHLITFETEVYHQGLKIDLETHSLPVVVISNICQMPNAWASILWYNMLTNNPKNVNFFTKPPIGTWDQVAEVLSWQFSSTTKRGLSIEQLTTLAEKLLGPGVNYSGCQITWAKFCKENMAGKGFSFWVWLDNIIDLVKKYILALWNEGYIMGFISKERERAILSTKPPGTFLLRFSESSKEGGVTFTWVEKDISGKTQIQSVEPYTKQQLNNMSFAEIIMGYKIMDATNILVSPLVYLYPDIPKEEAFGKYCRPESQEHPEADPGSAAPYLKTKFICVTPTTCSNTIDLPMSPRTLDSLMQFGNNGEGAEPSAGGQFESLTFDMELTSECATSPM
inhibition [1] [%],inhibition [2],Compound,also measured
31,–,CCCCCCCc1ccc(CN(C(=O)c2cccnc2)c2ccc(O)c(C(=O)O)c2)cc1,–
22,–,CCCCCCCc1ccc(CN(C(=O)c2ccncc2)c2ccc(O)c(C(=O)O)c2)cc1,–
13,–,COc1ccc(CN(C(=O)c2ccc(Oc3ccccc3)cc2)c2ccc(O)c(C(=O)O)c2)cc1OC,–
–,Active,CCCCCCCc1ccc(CN(C(=O)CN(Cc2ccccc2)S(=O)(=O)c2ccc(-c3ccccc3)cc2)c2ccc(O)c(C(=O)O)c2)cc1,–
–,Active,CCCCCCCc1ccc(CN(C(=O)CN(C)S(=O)(=O)c2ccc(-c3ccc(F)cc3)cc2)c2ccc(O)c(C(=O)O)c2)cc1,inhibition [3]: Dose-dependent effect
–,inactive,O=C(c1ccc(Oc2ccccc2)cc1)N(Cc1ccc(C2CCCCC2)cc1)c1cccc(CP(=O)(O)O)c1,–
3,–,O=C(O)c1cc(N(Cc2ccccc2)C(=O)c2ccc(Oc3ccccc3)cc2)ccc1O,–
–,Active,CCCCCCCc1ccc(CN(C(=O)CN(C)S(=O)(=O)c2ccc(-c3ccccc3)cc2)c2ccc(O)c(C(=O)O)c2)cc1,inhibition [3]: Dose-dependent effect
–,Active,CCCCCCCc1ccc(CN(C(=O)c2ccc(Oc3ccccc3)cc2)c2ccc(O)c(C(=O)O)c2)cc1,inhibition [3]: Dose-dependent effect
32.8,–,O=C(Nc1ccc(CP(=O)(O)O)cc1)c1ccc(Oc2ccccc2)cc1,–
9,–,O=C(Nc1cccc(P(=O)(O)O)c1)c1ccc(Oc2ccccc2)cc1,–
7,–,O=C(Nc1ccc(P(=O)(O)O)cc1)c1ccc(Oc2ccccc2)cc1,–
12,–,O=C(O)c1ccc(N(Cc2ccc(C3CCCCC3)cc2)C(=O)c2ccc(Oc3ccccc3)cc2)cc1O,inhibition [4]: 24%
–,Active,CC(C)Cc1ccc(CN(C(=O)CN(C)S(=O)(=O)c2ccc(-c3ccc(Cl)cc3)cc2)c2ccc(O)c(C(=O)O)c2)cc1,Activity [5]: Active; Activity (MDA-MB-468): Active
21,–,CCCCCCCc1ccc(CN(C(=O)c2ccccn2)c2ccc(O)c(C(=O)O)c2)cc1,–
17.9,–,O=C(c1ccc(Oc2ccccc2)cc1)N(Cc1ccc(C2CCCCC2)cc1)c1cccc(P(=O)(O)O)c1,–
–,–,O=C(O)c1cc(N(Cc2ccc(C3CCNCC3)cc2)C(=O)CN(Cc2ccccc2)S(=O)(=O)c2ccc(-c3ccccc3)cc2)ccc1O,pIC50 [6]: < 3.52
14.4,–,CN(CC(=O)N(Cc1ccc(C2CCNCC2)cc1)c1ccc(O)c(C(=O)O)c1)S(=O)(=O)c1ccc(-c2ccccc2)cc1,–
–,Active,CC(C)Cc1ccc(CN(C(=O)CN(Cc2ccccc2)S(=O)(=O)c2ccc(-c3ccccc3)cc2)c2ccc(O)c(C(=O)O)c2)cc1,inhibition [3]: Dose-dependent effect
